{"source": "paper PMC2726660", "about": "(Archives of biochemistry and biophysics, 2009)", "key": {"[1]": {"system": "MCF-7 human breast carcinoma cells", "assay": "Growth of human breast carcinoma MCF-7 cells", "type": "cell-based", "settings": "for IC50: read-out: Inhibition of cell growth IC50 (μM) ± S. D., MCF-7 cells, 48 h, sulforhodamine B", "method_in_brief": "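MCF-7 cells from the NCI drug screening group, grown in RPMI with 10% heat-treated fetal bovine serum. About 5,000 cells per well seeded, adhered overnight, then exposed to test compound for 48 h at 37 °C in humidified 5% CO2; final DMSO 0.5% (v/v). Growth read as cellular protein by sulforhodamine B staining. IC50 is 50% growth inhibition.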"}, "[2]": {"system": "purified bovine brain tubulin", "assay": "Electron microscopy of polymer morphology", "type": "biochemical", "settings": "10 μM compound, 10 μM tubulin, 0.75 M glutamate, 30 min at 30 °C", "method_in_brief": "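Purified bovine brain tubulin with microtubule-associated proteins removed, at 10 μM, in 0.75 M monosodium glutamate (stock pH 6.6), 10 μM GTP and 4% DMSO. Test compound at 10 μM, with a no-addition control. After 30 min at 30 °C, aliquots were put on carbon-coated Formvar copper grids and stained with 5-10 drops of 1% uranyl acetate. Excess stain was wicked off and grids examined by TEM.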"}, "[3]": {"settings": "cited from earlier work"}, "[4]": {"system": "purified bovine brain tubulin", "assay": "Centrifugal assay for spiral formation", "type": "biochemical", "settings": "threshold EC50 < 100 μM", "method_in_brief": "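Purified bovine brain tubulin (MAP-free) at 10 μM in 0.75 M monosodium glutamate (stock pH 6.6), 10 μM GTP, 4% (v/v) DMSO as compound solvent. Incubated 20 min at 30 °C, then centrifuged 15 min at room temperature (about 20 °C). Lowry protein measured in supernatant and in uncentrifuged mixture. EC50 is the concentration removing 50% of tubulin from the supernatant versus no-compound reactions.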"}, "cultured cells": {"system": "cultured cells", "assay": "Microtubule bundle formation in cultured cells", "type": "cell-based", "settings": "synthetic compound"}, "tubulin [5]": {"system": "tubulin", "assay": "Binding of radiolabeled colchicine to tubulin", "parameters": "species or system bovine"}, "preformed microtubules": {"system": "preformed microtubules", "assay": "Binding of radiolabeled paclitaxel to preformed microtubules", "settings": "unpublished data"}, "[6]": {"system": "purified bovine brain tubulin", "assay": "Turbidimetric tubulin assembly assay in glutamate", "type": "biochemical"}, "tubulin [7]": {"system": "tubulin", "settings": "cited from earlier work"}, "tubulin [8]": {"system": "tubulin", "assay": "Binding of [3H]vinblastine to tubulin", "settings": "authors' attempt to reproduce ref 3"}}, "note": "Like-named read-outs stand apart in the source and are kept apart here."}
{"molecule": "CC12CCCn3ccc(c31)-c1ccccc1NC(=O)CC2", "note": "(stereo not shown) [Compound 5]", "values": [{"measurement": "IC50", "setting": "[1]", "value": "3.8 ± 1", "unit": "µM"}]}
{"molecule": "CC[C@]1(O)C[C@@H]2CN(CCc3c([nH]c4ccccc34)[C@@](C(=O)OC)(c3cc4c(cc3OC)N(C)[C@H]3[C@@](O)(C(=O)OC)[C@H](OC(C)=O)[C@]5(CC)C=CCN6CC[C@]43[C@@H]65)C2)C1", "note": "[vinblastine]", "values": [{"measurement": "morphology of polymer formed in glutamate with 10 μM GTP", "setting": "[2]", "value": "typical tight spirals"}]}
{"molecule": "(+)-rhazinilam", "values": [{"measurement": "activity of the enantiomer, in words", "setting": "[3]", "value": "inactive"}]}
{"molecule": "(±)-rhazinilam", "values": [{"measurement": "IC50", "setting": "[1]", "value": "1.8 ± 0.7", "unit": "µM"}, {"measurement": "activity in the cell-based (MCF-7) assay, in words", "setting": "[1]; threshold IC50 < 10 μM", "value": "approximately half as active as (−)-rhazinilam"}, {"measurement": "activity in the tubulin-based (spiralization) assay, in words", "setting": "[4]", "value": "approximately half as active as (−)-rhazinilam"}]}
{"molecule": "(−)-rhazinilam", "values": [{"measurement": "effect on microtubules in cultured cells", "setting": "cultured cells", "value": "formation of extensive bundled microtubules"}, {"measurement": "IC50", "setting": "[1]", "value": "0.97 ± 0.3", "unit": "µM"}, {"measurement": "inhibition of the binding of radiolabeled colchicine to tubulin", "setting": "tubulin [5]", "value": "no inhibitory effect"}, {"measurement": "inhibition of the binding of radiolabeled paclitaxel to preformed microtubules", "setting": "preformed microtubules", "value": "no inhibitory effect"}, {"measurement": "disassembly of polymer at 0 °C", "setting": "[6]; 20 μM compound + 0.4 mM GTP, 0.75 M glutamate (Fig. 5, curve 4)", "value": "little disassembly"}, {"measurement": "disassembly of polymer at 0 °C", "setting": "[6]; 20 μM compound, no GTP, 0.75 M glutamate (Fig. 5, curve 2)", "value": "disassembled slowly in the cold"}, {"measurement": "concentration at end of the inhibitory effect on tubulin assembly", "setting": "[6]; 0.8 M glutamate, 0.4 mM GTP, 10 μM tubulin (Fig. 2, curve 4)", "value": 3, "unit": "µM"}, {"measurement": "concentration at onset of spiral induction", "setting": "[6]; 0.8 M glutamate, 0.4 mM GTP, 10 μM tubulin (Fig. 2, curve 5)", "value": 4, "unit": "µM"}, {"measurement": "inhibition of the binding of [3H]vinblastine to tubulin", "setting": "tubulin [7]", "value": "inhibited the binding"}, {"measurement": "inhibition of the binding of [3H]vinblastine to tubulin", "setting": "tubulin [8]", "value": "unable to reproduce this result"}]}
